ALR inh: inhibitors of human sulfhydryl oxidase ALR | inhibition, % (test concentration not listed) | AID 485317 | purified ALR, DTT oxidation, H2O2 HRP-luminol luminescence | 290,000 tested, 3.8% active;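 active = mean replicate inhibition above about 79%, with every replicate also reaching it, limit read from the data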
Target sequence (P55789 whole entry, looked up): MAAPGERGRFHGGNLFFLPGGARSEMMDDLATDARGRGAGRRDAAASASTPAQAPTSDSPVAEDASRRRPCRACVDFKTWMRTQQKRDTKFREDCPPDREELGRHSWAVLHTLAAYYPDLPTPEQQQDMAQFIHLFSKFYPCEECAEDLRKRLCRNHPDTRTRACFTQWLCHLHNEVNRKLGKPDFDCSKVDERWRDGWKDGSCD
T cell HTS: T cell immune modulation candidate; 2C CD8+ T cell-vesicle binding, flow cytometry; stronger effect = lower value; response (vesicle binding), % at 7 µM; 330,000 tested, 0.068% active; AID 2052;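 active = response, share of CD8 T cells binding vesicles, and their 90th percentile fluorescence all below set limits, cut at about 80% in these data, passing the limit was not always enough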;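 note: values below 100% mean blocked vesicle binding to the CD8+ T cells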
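Assay system – 2C mouse CD8+ T cells · Also added – QL9-loaded Drosophila micro-vesicles · Timing – Cell–vesicle co-incubation 1.5 h at 37 °C, staining 20 min on ice · Signal – flow cytometry of vesicle-bound cells · Measure – percent CD8+ FL2 mean versus row control · Controls – Peptide-free naked vesicles (low) and QL9 vesicles with 0.7% DMSO vehicle (high)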
Glyco luc inh: N-linked glycosylation inhibition; D54 ERlucT glycosylation luciferase reporter, 24 h; percent of 100 nM tunicamycin response; reporter increase, % at 12.5 µM; AID 588692; 360,000 tested, 0.23% active;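 active = mean luciferase reporter signal, scaled so untreated is 0 and the glycosylation-blocking control 100, at or above a set limit in every replicate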;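 note: luciferase carries N-glycosylation sites so blocking glycosylation raises the light; 0% = median of neutral control wells and 100% = median of 100 nM tunicamycin wells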
* marks the source's active call; other numbers are inactive results; i = inactive; ? = inconclusive; . = not tested or not shown. This is one part of a sample in which hits are shown more often than they occur.

SMILES	ALR inh	T cell HTS	Glyco luc inh
COc1cc(N)c(Cl)cc1C(=O)OCC(=O)N1CCCCCC1	0	172	-1
Cc1ccc(CSC2=NCCN2C(=O)c2ccco2)cc1	95*	314	-2
CCOC(=O)c1ccc(NC(=O)CSc2nc3sc(C(=O)O)c(C)c3c(=O)[nH]2)cc1	98*	218	0
Cc1ccc(C(=O)COC(=O)CN2C(=O)C3C4CC(C(Br)C4Br)C3C2=O)cc1 (stereo not given)	-2	178	2
Cc1ccc(CN2CCN(C(=O)C3CCCO3)CC2)cc1 (stereo not given)	99*	147	0
Cc1nc(C)c(-c2csc(Nc3cccnc3)n2)s1	89*	186	5
O=C(CN(Cc1ccc(F)cc1)C(=O)CNS(=O)(=O)c1ccccc1)NCC1CCCO1 (stereo not given)	.	531	2
Cc1c(CCC(=O)NCCC(=O)O)c(=O)oc2c(C)c3oc4c(c3cc12)CCCC4	98*	191	1
Cc1ccc(NC2CCCN(C(=O)c3cnc4ccccn4c3=O)C2)cc1C (stereo not given)	.	670	3
Cc1oc(-c2cccc(Cl)c2)nc1CN1CCC(C(=O)NCCCN2CC(C)CC(C)C2)CC1 (stereo not given)	-4	418	-9
CC1CC(C)CN(C(=O)CN2C(=O)NC3(CCCCCC3)C2=O)C1 (stereo not given)	-1	403	0
Cc1[nH]c2ccccc2c1SCC(=O)N1CCN(c2ccccc2)CC1	91*	743	-4
O=C(O)/C=C\C(=O)Nc1ccc(N2CCN(c3ccc(F)cc3)CC2)cc1	98*	280	2
O=C(CN1CCN(c2ccc(F)cc2)CC1)Nc1cccnc1Cl	60	634	-1
Cc1cccc(NC(=O)C(=O)N/N=C/c2ccncc2)c1	-9	212	3
CCN(CC)CCCNC(=O)c1cc(-c2ccc(Cl)c(Cl)c2)on1	7	196	1
COc1ccc(-c2nc3cc(C)ccn3c2NCc2ccc3c(c2)OCO3)cc1	58	0	0
O=C(Oc1ccc(/C=N/NC(=O)c2ccccc2O)cc1)c1ccccc1	-17	397	3
COc1ccc(S(=O)(=O)Nc2cc(C(C)C)c(O)cc2C)cc1	?	296	-3
Cc1[nH]c2c(Br)cccc2c1[C@H]1[C@@H](CC#N)C1(C)C	4	577	-2
Cc1cccc(N(C(=O)CCC(=O)Nc2cc(C)on2)C(C(=O)NC2CCCC2)c2ccccc2)c1 (stereo not given)	.	267	-2
Cc1c(CC(=O)O)c(=O)oc2c(C)c3occ(-c4ccc(Br)cc4)c3cc12	7	163	-2
O=C(C1CC1)N1CCN=C1SCc1ccccc1Cl	99*	320	0
Cn1c(SCC(=O)Nc2ccc(F)cc2)nc2c(c1=O)SCC2	40	400	0
CCCCN(Cc1ccco1)C(=O)C1CCCN(c2ncnc3c2nc2n3CCCCC2)C1 (stereo not given)	-2	202	-1
SMILES	ALR inh	T cell HTS	Glyco luc inh
CCc1cc(C(=O)Nc2cc(S(=O)(=O)N(CC)CC)ccc2N2CCOCC2)sc1C	.	274	1
CC1OC(OC2C(Oc3c(-c4ccc(O)cc4)oc4cc(O)cc(O)c4c3=O)OC(COC3O[C@@H](C)[C@H](O)[C@@H](O)C3O)C(O)C2O)C(O)C(O)C1O (stereo not given in full)	6	242	0
CCOc1ccc(C(O)c2nccn2Cc2ccccc2)cc1 (stereo not given)	6	185	1
O=C(CCNC(=O)c1ccc([N+](=O)[O-])cc1)NC1CCCCCC1	-4	350	1
CCC1(CC(C)C)SC(N)=NC1=O (stereo not given)	.	.	0
COc1cc(C(=O)Sc2ccc(C)cc2)cc(OC)c1OC	54	297	2
COc1ccc(CNc2nc(-c3cccnc3)nn2C(=O)C(C)C)cc1	.	.	2
CC(C)c1ccc(CN2CCC2(C)C(=O)Nc2cnc3ccccc3c2)cc1 (stereo not given)	.	.	-1
Nc1[nH][nH]c(=O)c1N=Nc1ccccc1	.	.	2
O=C(CC1CCCC1)N1CCN(S(=O)(=O)c2ccc(F)cc2)CC1	8	316	-4
COc1ccc(CC(=O)OCC(=O)NCc2ccc(C)cc2)cc1OC	-15	i	2
O=C(CC1C(=O)NCCN1Cc1ccc(F)cc1)NCCN1CCCc2ccccc21 (stereo not given)	99*	408	0
O=C(NCc1ccccc1CN1CCCC1)c1ccc(S(=O)(=O)Nc2ccccc2)cc1	.	.	-6
CCCCC(=O)N(Cc1ccc(F)cc1)C1CCS(=O)(=O)C1 (stereo not given)	25	704	0
Nc1ccccc1Sc1nc2ccccc2[nH]1	12	508	2
Cc1ccc(Sc2nc(-c3ccccc3)nnc2C(F)(F)F)cc1	98*	241	14
O=C(O)c1cc(N/N=C/c2ccc(N3CCOCC3)cc2)ccc1Cl	97*	281	-4
Cc1cc(C(=O)NNc2ccccc2F)no1	99*	372	1
CCOC(=O)c1c(OCC)[nH]c2ccc(O)cc12	87*	159	.
Cc1c(NC(=O)c2cc(-c3ccc(Cl)cc3)on2)c(=O)n(-c2ccccc2)n1C	3	335	-1
CSc1cccc(NC(=O)CN2C(=O)c3ccccc3S2(=O)=O)c1	95*	407	-9
CCN(CC)c1cccc(OCC(=O)N(C)CCC#N)c1	98*	398	1
COc1ccccc1-c1cc(NC=O)c2ncc(-c3cccc(C(=O)N(C)C)c3)n2c1	.	.	41*
CC(C)(C)c1ccc(CC(=O)N2CCC2(C)C(=O)NS(=O)(=O)c2ccccc2)cc1 (stereo not given)	.	.	1
O=C(NCc1ccccc1)c1ccc[n+]([O-])c1	-3	336	3
SMILES	ALR inh	T cell HTS	Glyco luc inh
COC(=O)C(Cc1ccc(O)cc1)NC(=O)CCNC(=O)c1ccco1 (stereo not given)	7	459	0
OCCNc1nnc(-c2ccccc2)c(-c2ccccc2)n1	-6	201	0
CC(NC(=O)/C(C#N)=C/c1ccc(Cl)c([N+](=O)[O-])c1)c1ccccc1 (stereo not given)	4	152	.
COc1cc(NC(=O)c2ccc3c(SCC(=O)O)c4c(nc3c2)CCCC4)cc(OC)c1OC	97*	344	1
O=C(NC(c1ccccc1)c1ccsc1)C1CCN(CCOc2ccc(Cl)cc2Cl)CC1 (stereo not given)	.	.	-1
CC(=O)c1ccc(N2CCN(Cc3nc4ccccc4[nH]3)CC2)cc1	.	269	0
CC(C)c1ccc(NC2CCCN(C(=O)c3cnc4ccccn4c3=O)C2)cc1 (stereo not given)	95*	140	1
COc1cc(NCCCCCCCN)c2ncccc2c1	96*	202	-2
NCCN1C(=O)S/C(=C\c2ccc3c(c2)OCO3)C1=O	92*	111	-4
CCC(=O)N1c2ccccc2NC2=C(C(=O)CC(C)(C)C2)C1c1ccc(O)c(OC)c1 (stereo not given)	19	170	1
COc1ccc(-c2noc(CCC(=O)NCCc3ccccc3)n2)cc1	-1	366	3
FC(F)(F)c1nnc2c(Sc3ccc(Cl)cc3)nc3ccccc3n12	5	523	30*
Cc1nnc(C)n1/N=C/c1cccc([N+](=O)[O-])c1	-1	151	1
COC(CN(C(=O)CCl)C(C(=O)NC1CCCCC1)c1ccc(C)cc1)OC (stereo not given)	97*	435	2
CCn1c(SCC(=O)Nc2ccc(N3CCOCC3)cc2)nnc1-c1ccco1	98*	275	-2
Cc1ccc(NC(=O)COC(=O)CCC(=O)c2cccs2)cc1	-3	184	-1

Screens as filed in PubChem BioAssay.
